Results as given in ChEMBL document CHEMBL1151434 (Antimicrob Agents Chemother, 2007).
Values after ≈ are worked out from the molar mass of the structure shown.

Key:
Chlamydia psittaci 6BC = test: Antibacterial activity against 0.01 MOI wild type Chlamydia psittaci 6BC BCRB infected in mouse L2 cells treated 2 hrs after infection measured on day 7 by plaque assay; type: functional
Procedure, shortened: (§1)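 Susceptibility measured in a plaque assay on confluent mouse fibroblast L2 cell monolayers in 60-mm dishes. The inoculum was 10^5 chlamydial PFU, equal to an MOI of 0.01. MIC was taken as the drug concentration that inhibited development of these 10^5 PFU.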

Chlamydia trachomatis [1] = test: Antibacterial activity against 0.01 MOI wild type Chlamydia trachomatis L2/LGV/434/Bu infected in mouse L2 cells treated 2 hrs after infection measured on day 7 by plaque assay; type: functional; procedure, shortened: as §1
Chlamydia trachomatis [2] = test: Antibacterial activity against azithromycin-tolerant 0.01 MOI Chlamydia trachomatis L2AZM#23 harboring mutation in bacterial ribosomal protein L4 infected in mouse L2 cells treated 2 hrs after infection measured on day 7 by plaque assay; type: functional; procedure, shortened: as §1
Chlamydia trachomatis [3] = test: Antibacterial activity against azithromycin-tolerant 0.01 MOI Chlamydia trachomatis L2AZM#31 harboring mutation in bacterial ribosomal protein L4 infected in mouse L2 cells treated 2 hrs after infection measured on day 7 by plaque assay; type: functional; procedure, shortened: as §1
[4] = Biodistribution in healthy human epithelial lining fluid assessed as drug accumulation at 500 mg; type: ADME, organism-based; details: in vivo

## CO[C@@H]1[C@@H](O[C@@H]2O[C@H](C)[C@@H](O[C@H]3C[C@@](C)(O)[C@@H](OC(=O)CC(C)C)[C@H](C)O3)[C@H](N(C)C)[C@H]2O)[C@@H](CC=O)C[C@@H](C)[C@@H](O)/C=C/C=C/C[C@@H](C)OC(=O)C[C@H]1OC(C)=O [JOSAMYCIN]
Chlamydia psittaci 6BC
  MIC: 0.05 µg/mL (≈ 0.0604 µM)
Chlamydia trachomatis [1]
  MIC: 0.05 µg/mL (≈ 0.0604 µM)
Chlamydia trachomatis [2]
  MIC: 0.2 µg/mL (≈ 0.242 µM)
Chlamydia trachomatis [3]
  MIC: 0.2 µg/mL (≈ 0.242 µM)

## CCC[C@@H]1C[C@@H](C(=O)N[C@@H]([C@H]2O[C@H](SC)[C@H](O)[C@@H](O)[C@H]2O)[C@H](C)Cl)N(C)C1 [CLINDAMYCIN]
Chlamydia psittaci 6BC
  MIC: 0.4 µg/mL (≈ 0.941 µM)
Chlamydia trachomatis [1]
  MIC: 0.125 µg/mL (≈ 0.294 µM)
Chlamydia trachomatis [2]
  MIC: 0.5 µg/mL (≈ 1.18 µM)
Chlamydia trachomatis [3]
  MIC: 0.5 µg/mL (≈ 1.18 µM)

## CC[C@H]1OC(=O)[C@H](C)[C@@H](O[C@H]2C[C@@](C)(OC)[C@@H](O)[C@H](C)O2)[C@H](C)[C@@H](O[C@@H]2O[C@H](C)C[C@H](N(C)C)[C@H]2O)[C@](C)(O)C[C@@H](C)C(=O)[C@H](C)[C@@H](O)[C@]1(C)O [ERYTHROMYCIN]
Chlamydia psittaci 6BC
  MIC: 0.2 µg/mL (≈ 0.273 µM)
Chlamydia trachomatis [1]
  MIC: 0.2 µg/mL (≈ 0.273 µM)
Chlamydia trachomatis [2]
  MIC: 0.8 µg/mL (≈ 1.09 µM)
Chlamydia trachomatis [3]
  MIC: 0.8 µg/mL (≈ 1.09 µM)

## O=C(N[C@H](CO)[C@H](O)c1ccc([N+](=O)[O-])cc1)C(Cl)Cl [CHLORAMPHENICOL]
Chlamydia trachomatis [1]
  MIC: 0.4 µg/mL (≈ 1.24 µM)
Chlamydia trachomatis [2]
  MIC: 0.4 µg/mL (≈ 1.24 µM)
Chlamydia trachomatis [3]
  MIC: 0.4 µg/mL (≈ 1.24 µM)

## SPIRAMYCIN
Chlamydia psittaci 6BC
  MIC: 1 µg/mL
Chlamydia trachomatis [1]
  MIC: 0.8 µg/mL
Chlamydia trachomatis [2]
  MIC: 4 µg/mL
Chlamydia trachomatis [3]
  MIC: 4 µg/mL

## CC[C@H]1OC(=O)[C@H](C)[C@@H](O[C@H]2C[C@@](C)(OC)[C@@H](O)[C@H](C)O2)[C@H](C)[C@@H](O[C@@H]2O[C@H](C)C[C@H](N(C)C)[C@H]2O)[C@](C)(O)C[C@@H](C)CN(C)[C@H](C)[C@@H](O)[C@]1(C)O [AZITHROMYCIN]
[4]
  Drug uptake: 2 µg/mL
Chlamydia psittaci 6BC
  MIC: 0.1 µg/mL (≈ 0.134 µM)
Chlamydia trachomatis [1]
  MIC: 0.1 µg/mL (≈ 0.134 µM)
Chlamydia trachomatis [2]
  MIC: 0.8 µg/mL (≈ 1.07 µM)
Chlamydia trachomatis [3]
  MIC: 0.8 µg/mL (≈ 1.07 µM)
